Results taken from PMC7105014 (Journal of Functional Foods, 2011).

What was measured:
α-glucosidase = settings: read-out: IC50 against α-glucosidase; ref Hakamata et al., 2006; cited from earlier work
HCV NS3/4A protease = HCV NS3/4A protease (Hepatitis C virus genotype 1a, UniProt P27958); experiment: HCV NS3/4A protease inhibition; type: biochemical
Outline: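 Test compound in DMSO was mixed with HCV NS3/4A protease solution (0.5 μg/ml; SensoLyte 520 kit). The reaction was started with substrate diluted 100× from a DMSO stock. After 30 min at room temperature, fluorescence was read (ex 485/em 535 nm) and corrected with a substrate blank. % inhibition was taken against a compound-free control. IC50 came from concentration–inhibition curves, with embelin as reference inhibitor.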

HCV NS3/4A protease, sequence (P27958 1027-1657 limits assumed): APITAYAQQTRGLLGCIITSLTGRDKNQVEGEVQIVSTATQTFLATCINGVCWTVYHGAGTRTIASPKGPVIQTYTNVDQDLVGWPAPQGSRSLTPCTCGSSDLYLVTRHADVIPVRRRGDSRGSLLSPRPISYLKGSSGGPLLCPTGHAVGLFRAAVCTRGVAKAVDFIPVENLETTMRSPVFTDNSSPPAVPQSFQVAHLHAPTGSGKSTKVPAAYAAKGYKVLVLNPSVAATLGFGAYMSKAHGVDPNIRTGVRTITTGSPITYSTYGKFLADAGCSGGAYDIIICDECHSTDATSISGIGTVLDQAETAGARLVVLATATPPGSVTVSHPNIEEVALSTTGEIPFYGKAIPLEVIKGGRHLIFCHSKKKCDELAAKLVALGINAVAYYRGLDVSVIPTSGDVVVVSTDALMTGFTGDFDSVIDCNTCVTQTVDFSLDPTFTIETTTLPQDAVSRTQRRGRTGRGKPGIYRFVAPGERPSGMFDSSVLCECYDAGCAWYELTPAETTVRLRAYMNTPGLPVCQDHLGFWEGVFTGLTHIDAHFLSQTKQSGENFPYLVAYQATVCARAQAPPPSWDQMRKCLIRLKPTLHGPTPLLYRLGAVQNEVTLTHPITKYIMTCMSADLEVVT
HCV NS3/4A protease, sequence (P27958 1658-1711 partner limits assumed): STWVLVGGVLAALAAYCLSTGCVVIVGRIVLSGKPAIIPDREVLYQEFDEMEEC

Row | Structure (SMILES) | IC50 (α-glucosidase) [µM] | IC50 (HCV NS3/4A protease) [µM]
1 | Oc1cc(O)c2c(c1)O[C@H](c1ccc(O)c(O)c1)[C@@H](O)C2 [(+)-catechin] | > 500 | 
2 | CCCCCCCCCCCC1=C(O)C(=O)C=C(O)C1=O [Embelin, embelin] |  | 10.2
